Screens: PubChem BioAssay, Johns Hopkins Ion Channel Center
KCNQ1 pot: human KCNQ1 channel potentiation or activation; P51787; CHO-K1 KCNQ1, thallium flux FluxOR fluorescence; active compounds read high; B-score at 10 µM; hit rate 0.35% among 310,000; AID 2648;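 active = fluorescence ratio B-score, a plate-corrected score, at least three library SD, with initial intensity B-score within 5 SD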
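assay system = KCNQ1-transfected CHO-K1 cells | medium = assay buffer with matched DMSO | probe or stimulus = depolarizing K+/Tl+ stimulus, K2SO4 and Tl2SO4 each 12.5 mM in 5x stock | dosing = single dose | incubation = dye 90 min, compound 20 min, room temperature | detection = kinetic FluxOR fluorescence, 10 s baseline plus 110 s post-stimulus | evaluation = ratio B score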
KCNK3 inh: human KCNK3 channel inhibition, primary screen | CHO-KCNK3 thallium flux, FluxOR fluorescence; active compounds read low | B-score at 10 µM | hit rate 0.84% among 340,000;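 active = B-score under library mean minus 4 SD, starting fluorescence ratio at most library mean plus 5 SD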;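 also: more negative B-score means stronger inhibition of thallium flux through KCNK3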
hERG protect: compounds protecting human hERG from proarrhythmic drug block; hit rate 0.51% among 310,000; AID 1511; activation (rescue from dofetilide block), less the hit threshold, % at 10 µM; CHO-hERG, FluxOR thallium flux, dofetilide IC70 present;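 active = activation above the mean of controls blocked by dofetilide plus 5 SD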;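 also: thallium influx through hERG after potassium depolarization seen as dye fluorescence rise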
KCNK9 block: blocks the human KCNK9 two-pore domain potassium channel. HEK293 KCNK9, FluxOR thallium flux fluorescence; active compounds read low. AID 488922. Q9NPC2. hit rate 1.2% among 310,000. B-score at 10 µM;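 active = ratio B-score over 3 SD below the library mean, with starting fluorescence within 5 SD of its mean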;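 also: negative B-score means less thallium flux so channel inhibition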
Target sequence (Q9NPC2 whole entry, looked up, the tested form may be a part): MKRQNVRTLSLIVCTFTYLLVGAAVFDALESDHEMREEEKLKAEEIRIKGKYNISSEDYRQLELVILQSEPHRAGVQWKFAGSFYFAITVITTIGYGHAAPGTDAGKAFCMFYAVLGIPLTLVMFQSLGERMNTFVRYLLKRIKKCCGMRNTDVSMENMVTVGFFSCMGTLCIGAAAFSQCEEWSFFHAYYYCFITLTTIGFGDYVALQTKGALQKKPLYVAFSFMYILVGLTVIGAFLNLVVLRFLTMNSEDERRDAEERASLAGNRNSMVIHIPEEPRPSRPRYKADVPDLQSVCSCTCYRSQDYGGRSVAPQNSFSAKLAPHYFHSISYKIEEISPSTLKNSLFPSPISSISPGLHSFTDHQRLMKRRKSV
KCNQ1 block: inhibitors of human KCNQ1 potassium channel; P51787; CHO-K1 KCNQ1, FluxOR thallium flux fluorescence; active compounds read high; B-score at 10 µM; hit rate 1.3% among 310,000;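 active = compounds whose thallium flux B-score, printed positive for inhibition, exceeds three library SD while starting fluorescence stays within three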;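 also: channel opened by potassium depolarization with thallium stimulus after 20 min compound exposure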
Kir21 inh: Kir2.1 (mouse) channel inhibition. HEK293-Kir2.1, FluxOR thallium flux fluorescence; active compounds read low. B-score at 10 µM. hit rate 0.85% among 310,000. AID 1672;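 active = fluorescence ratio B-score at or below minus 3 SD of library scores, with starting-brightness B-score within 2 SD, cut at about -4.2 in these data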;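 also: channel flux triggered by added potassium and thallium sulfate stimulus; B-score of peak minus minimum fluorescence over baseline after thallium stimulus; more negative B-score means stronger Kir2.1 block with less thallium influx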
KCNK9 inh conf: human KCNK9 inhibitor confirmation; AID 492992; HEK293 KCNK9 cells, FluxOR thallium flux fluorescence; hit rate 43% among 4,900; inhibition, % at 10 µM; shares compounds with KCNK9 block;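 active = thallium signal inhibited by more than 5 SD of the compound-free buffer control wells, on both duplicate plates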
Kir2-1 spec: tests whether KCNK9 modulators also affect mouse Kir2.1; shares compounds with KCNK9 block; Kir2.1 cells, FluxOR thallium flux fluorescence; inhibition, % at 10 µM; hit rate 4% among 4,900; AID 492993;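 active = thallium signal drop more than 5 SD beyond the mean of the no-compound control wells, seen in both duplicate plates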;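 also: signal is fluorescence rise after thallium addition divided by baseline fluorescence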
HEK293 Tl ctr: second check of KCNK9 modulator effects in non-induced HEK293 cells; shares compounds with KCNK9 block; FluxOR thallium flux; inhibition, % at 10 µM; hit rate 40% among 4,900;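 active = thallium signal drop beyond 5 SD of the untreated control mean, on both duplicate plates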
Hits are given with their value; i = inactive; nt = no result given. The list is not random: actives were taken first. Their share in the collection is about 3.7%.

SMILES	KCNQ1 pot	KCNK3 inh	hERG protect	KCNK9 block	KCNQ1 block	Kir21 inh	KCNK9 inh conf	Kir2-1 spec	HEK293 Tl ctr
Cc1cccc(NC(=O)c2ccc(Cl)c(S(=O)(=O)N3CCCCC3)c2)n1	i	i	i	i	i	i	i	i	24%
SC(COCc1ccccc1)CN1CCN(Cc2ccc3c(c2)OCO3)CC1 (stereo unspecified)	i	i	i	i	i	i	i	i	i
Cc1cc(C)n(-c2nc3ccccc3nc2N2CCCCCC2)n1	i	i	i	-9.91	i	i	33.0%	i	40.0%
Cc1cc(OCCN2CCC(Cc3ccccc3)CC2)ccc1[N+](=O)[O-]	i	i	i	i	i	i	i	i	i
COc1ccc2c(-c3ccccc3)cc(SC(C)C(N)=O)nc2c1 (stereo unspecified)	i	i	i	i	i	i	nt	nt	nt
CC1CCc2sc(C(=O)NN=C3CCC(c4ccccc4)CC3)cc2C1 (stereo unspecified)	i	i	i	i	i	i	nt	nt	nt
C(=N\N(Cc1ccccc1)c1ccccc1)/c1cccnc1	i	i	i	-12	i	i	54%	i	26%
O=C(Nc1cccnc1)c1ccc2nc(-c3ccccc3)c(-c3ccccc3)nc2c1	i	i	i	-10.9	i	i	42.0%	i	39.5%
COc1ccc(NC(=O)CN2CCN(c3c(C)cc(C)cc3C)CC2)cc1	i	i	i	i	i	i	i	40%	i
Cc1ccc(C)n1-n1cnc2sc(-c3ccccc3)cc2c1=O	i	i	i	-14	i	i	44%	i	26%
CCOC(=O)c1cccc(NC(=O)CS(=O)(=O)Cc2nc(-c3cccc(OC)c3)oc2C)c1	i	i	i	i	i	i	nt	nt	nt
O=C(O)CCC(=O)c1ccc2c(c1)OCCO2	i	i	i	i	i	i	nt	nt	nt
COc1ccc(-c2noc(CN3CCC(Cc4ccccc4)CC3)n2)cc1	i	i	i	i	i	i	i	i	i
CC12COC3(C(=O)Nc4ccc5ccccc5c4)CC1CCC32C (stereo unspecified)	i	i	i	i	i	i	i	i	i
COc1ccc(C(=O)OCc2nc(N)nc(Nc3ccccc3C)n2)cc1OC	i	i	i	i	i	i	nt	nt	nt
Cc1ccc(C(=O)O)cc1NC(=S)NC(=O)c1ccc(-c2ccccc2)cc1	i	i	i	i	i	i	i	i	i
COc1ccc(C(=O)N2CCC(C(=O)NC3CC3)CC2)cc1	i	i	i	i	i	i	nt	nt	nt
COc1cccc(-c2nn(-c3ccccc3)cc2CN(C)Cc2ccno2)c1	i	i	i	i	i	i	nt	nt	nt
O=[N+]([O-])c1cccc(OCCN2CCC(Cc3ccccc3)CC2)c1	i	i	i	i	7	i	i	i	i
CCc1nnc(NC(=O)c2ccc(Cl)c(S(=O)(=O)N3CCc4ccccc43)c2)s1	i	i	i	-12.7	i	i	67.5%	i	41.5%
C=CCC1(CC=C)CCCN1C(=O)c1cc(COc2cccc(OC)c2)on1	i	i	i	i	i	i	i	i	i
C#Cc1cccc(C(=O)N2CCCC(C(=O)c3ccc(OC)cc3C)C2)c1 (stereo unspecified)	i	i	i	i	i	-4.3	i	i	i
CC(=O)n1cc([C@H]2C=C(C(=O)NCc3ccccc3)O[C@@H](OCc3ccc(CO)cc3)C2)c2ccccc21	i	i	i	i	i	i	i	i	i
CC1CCC(C(C)C)C(OC(=O)C[n+]2cccc(C(N)=O)c2)C1 (stereo unspecified)	i	i	i	i	i	i	nt	nt	nt
OC1(C#CCCN2CCCCC2)c2ccccc2-c2ccccc21	i	i	i	i	i	i	nt	nt	nt
SMILES	KCNQ1 pot	KCNK3 inh	hERG protect	KCNK9 block	KCNQ1 block	Kir21 inh	KCNK9 inh conf	Kir2-1 spec	HEK293 Tl ctr
CCc1ccccc1NC(=O)c1ccc(NCCc2ccccc2)c([N+](=O)[O-])c1	i	i	i	-8.7	i	i	i	i	30%
CCN1C(=O)C2(Nc3ccccc3-c3nc4ccccc4n32)c2cc(OC)ccc21 (stereo unspecified)	i	i	i	-15.2	i	i	57.5%	i	24.5%
Cc1c(C(=O)Nc2ccc(C(F)(F)F)cc2)sc2ncn(CC(=O)N3CCN(c4ccccn4)CC3)c(=O)c12	i	i	i	i	i	i	nt	nt	nt
O=C(O)c1cccc(N2C(=O)C3C4C=CC(C4=C(c4ccccc4)c4ccccc4)C3C2=O)c1 (stereo unspecified)	i	i	i	i	i	i	i	i	i
c1ccc(CC2CCN(Cc3nc(-c4ccccc4)no3)CC2)cc1	i	i	i	i	i	i	i	i	i
COc1ccc(/C=C/c2onc(C)c2S(=O)(=O)N2CCC(C(=O)N3CCCCCC3)CC2)cc1	i	i	i	i	i	i	nt	nt	nt
O=C(NN1C(=O)c2ccccc2C1=O)C1C2CCCCC21 (stereo unspecified)	i	i	i	i	i	i	i	i	i
Cc1cccc2nc(-c3ccccc3)nc(N3CCC(O)(c4ccc(Cl)cc4)CC3)c12	i	i	i	-10.3	i	i	61.0%	i	32.5%
Cc1cc(C)nc(N/C(=N\S(=O)(=O)Cc2ccccc2)Nc2ccccc2Br)n1	i	i	i	-9.4	i	i	40%	i	i
COc1ccc(Oc2ccccc2C#N)cc1	i	i	i	i	i	i	nt	nt	nt
C#CCSc1nc(-c2ccccc2)cc(C(F)(F)F)c1C#N	i	i	i	-13.9	i	i	37.0%	i	26.5%
CCC[C@@H](CN[C@@H](CNC)C(C)C)NCCCCc1ccccc1	i	i	i	i	i	i	nt	nt	nt
O=C(COC(=O)c1cccc(S(=O)(=O)N2CCCC2)c1)NCc1ccccc1	i	i	i	i	i	i	nt	nt	nt
COC(=O)c1ccccc1NC(=O)C1CCN(C(=O)c2ccc(OC)cc2)CC1	i	i	i	i	i	i	i	i	i
COc1ccc(OC)c(/C=C2\SC(=S)N(NS(=O)(=O)c3ccc(C)cc3)C2=O)c1	i	i	i	i	i	i	i	i	i
O=[N+]([O-])c1c(NCCCO)cc(Sc2nc3ccccc3s2)c2nonc12	i	i	i	i	i	i	nt	nt	nt
CC(=O)C1=C(C)NC(SCC(=O)c2ccc(Cl)cc2Cl)=C(C#N)C1c1ccco1 (stereo unspecified)	i	-9.6	i	-10	i	i	61%	i	36%
CC(C)(C)c1ccc(C(=O)NC2CCN(Cc3ccccc3)CC2)cc1	i	i	i	i	i	i	nt	nt	nt
